Results on 72 molecules are retold here after ChEMBL document CHEMBL4513216, “Probing the Open Global Health Chemical Diversity Library for Multistage-Active Starting Points for Next-Generation Antimalarials” (ACS Infect Dis, 2020).

The data set can be described thus: Toxicity liver stage against HepG2, at 10uM. More on the design: test concentration 10 uM, cell line HepG2-A16-CD81EGFP. As to conditions: human, HepG2-A16-CD81EGFP cells; read-out: INHIBITION
It counts as cell-based. In a few lines:
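Uninfected HepG2-A16-CD81EGFP cells, 3 × 10^3 per well, 1536-well, plated on prespotted compound at 10 μM final, parasite-free screening media added to match infected plates; puromycin 10 μM positive, DMSO 0.5% negative; run in parallel with 48 h PbLuc assay at 37 °C, 5% CO2; viability by CellTiter-Glo luminescence, normalized to controls.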
As to `CN(C)Cc1nn(C)c2c1CCN(C(=O)c1cnccn1)C2`, the cytotoxicity at 10 µM is -134%.

In the case of `CN(C)C(=O)CN1CCN(C(=O)c2cnn(-c3ccccc3Cl)c2)CC1`, the cytotoxicity at 10 µM was -3.67%.

Consider `CC(=O)N1CC2(CCCC2)c2ccccc21`, for which the cytotoxicity at 10 µM was determined as 0.83%.

For the molecule `CNc1nc(C2CCCN(C(=O)C(C)(C)OC)C2)nc2c1CN(C)CC2` (configuration not stated), the cytotoxicity at 10 µM is -8.24%.

With `Cc1cccc(C(=O)N2CCn3c(CN4CCN(C)CC4)cnc3C2)n1`, the cytotoxicity at 10 µM was -75.2%.

Regarding `Cc1nn(C)c(C)c1CC(C)NC(=O)NCc1ccn(C(C)C)n1` (configuration not stated), the cytotoxicity at 10 µM is -1.54%.

On to `CN1CCCC(c2ccnc(C(=O)NCC3CC3)c2)C1` (configuration not stated), for which the cytotoxicity at 10 µM was determined as 3.89%.

As for `CCc1nc(CN2CCN(C(=O)C3CCCCC3)CC2)cs1`, the cytotoxicity at 10 µM was 3.64%.

`CCOc1ccccc1N(C)C(=O)c1cscn1`: the cytotoxicity at 10 µM was -0.704%.

On to `Nc1ccnc(N2C[C@H]3CC[C@@H](C2)N(CC2CCC2)C3=O)n1`, for which the cytotoxicity at 10 µM is -0.253%.

Regarding `O=C(c1nc(=O)[nH][nH]1)N1CCCN(CC2CCCCC2)CC1`, the cytotoxicity at 10 µM is -12.9%.

As for `CC(C)NC(=O)N1CCC2(CC(=O)N(c3cccc(C#N)c3)C2)C1` (configuration not stated), the cytotoxicity at 10 µM came out at 5.66%.

Consider `Cc1nc(C2CCCN2Cc2nnc(C3CC3)o2)no1` (configuration not stated), for which the cytotoxicity at 10 µM is -5.97%.

In the case of `CC(C)(C)N1CC(C(=O)N2CCN(CCn3cccc3)CC2)CC1=O` (configuration not stated), the cytotoxicity at 10 µM is 18.7%.

On to `CNC(=O)c1ccc2c(c1)C1(CCN(CC(C)C)CC1)C(=O)N2`, for which the cytotoxicity at 10 µM was -2.56%.

Regarding `Cn1cc(CN2CC[C@]3(C[C@H](Oc4ccccn4)CO3)C2)cn1`, the cytotoxicity at 10 µM worked out at 10.8%.

On to `Cn1c(NC(=O)CCS(=O)(=O)C2CCCC2)nc2cc(Cl)ccc21`, for which the cytotoxicity at 10 µM came out at 7.42%.

`CCN(CC)Cc1ccc(C(=O)N2CCCC2Cn2cc(C)cn2)o1` (configuration not stated): the cytotoxicity at 10 µM was -11.4%.

As to `CN(C(=O)C(c1c(F)cccc1Cl)N(C)C)c1nccs1` (configuration not stated), the cytotoxicity at 10 µM is -58%.

`CC(=O)N1CC2(CCN(C(=O)c3cccc4[nH]ccc34)CC2)C1`: the cytotoxicity at 10 µM was -138%.

`Cc1nc(C2CCCN(C(=O)c3ccc(OCC4CC4)cc3)C2)no1` (configuration not stated): the cytotoxicity at 10 µM was -7.69%.

As for `Cc1n[nH]c(C)c1C1CCCN1C(=O)c1coc(Br)c1` (configuration not stated), the cytotoxicity at 10 µM was 4.23%.

As to `O=C(NC1COC2(CCN(CC3CCC3)CC2)C1)c1ccccn1` (configuration not stated), the cytotoxicity at 10 µM was -1.95%.

As for `Cc1cc2cc(C(=O)N[C@@H]3CC[C@@H](N4CCCC4)[C@@H]3O)ccc2o1`, the cytotoxicity at 10 µM is -4.72%.

As to `CCc1ccc(NC(=O)c2cnc(N3CCCC3)nc2C)cc1`, the cytotoxicity at 10 µM came to 0.709%.

Take `CN(C)c1cc(CNc2ccc(S(=O)(=O)C(C)(C)C)nc2)ccn1`: the cytotoxicity at 10 µM is -7.33%.

As for `CCc1nnc2n1CCN(C(C(=O)NC1CC1)c1ccccc1)C2` (configuration not stated), the cytotoxicity at 10 µM was -7.07%.

For the molecule `Cc1nc(Oc2ccccc2Cl)sc1C(=O)O`, the cytotoxicity at 10 µM is -11.9%.

For the molecule `Cc1cnc(C(=O)N2C[C@H]3CN(Cc4cccc(F)c4)C(=O)[C@H]3C2)cn1`, the cytotoxicity at 10 µM is -85.7%.

Turning to `Cc1csc(CNc2cnc3c(c2)c(C)nn3C)n1`, the cytotoxicity at 10 µM stood at 0.739%.

Consider `CN(Cc1ccc(F)cc1)CC1(O)CCCN(CC(C)(C)C)C1=O` (configuration not stated), for which the cytotoxicity at 10 µM is -9.35%.

For the molecule `Cc1ccc(CN2CCn3c(C(=O)N(C)C)cnc3C2)s1`, the cytotoxicity at 10 µM stood at 5.97%.

For `CC(C)NC(=O)C(NC(=O)N1CCN(c2ccc(Cl)cc2)CC1)C(C)C` (configuration not stated), the cytotoxicity at 10 µM stood at 5.69%.

On to `Cc1cccc(CN2CCC3(CCN(c4ccccn4)C3)C2=O)c1` (configuration not stated), for which the cytotoxicity at 10 µM is 9.3%.

On to `CCC(C(=O)NCCc1ccn(-c2ccccc2)n1)N1CCCC1=O` (configuration not stated), for which the cytotoxicity at 10 µM amounted to 6.18%.

`c1ccc(OCCNCc2cccs2)nc1`: the cytotoxicity at 10 µM was -3.26%.

In the case of `Cc1cc(C(=O)N2CCCCC2C)ccc1NCC(=O)N1CCOCC1` (configuration not stated), the cytotoxicity at 10 µM turned out to be 4.08%.

Take `Cc1csc(C2(NC(=O)CCc3ccncc3)CCCC2)n1`: the cytotoxicity at 10 µM was -12.1%.

In the case of `Cc1nc(-c2ccsc2)sc1C(=O)N1CCn2c(C)nnc2C1`, the cytotoxicity at 10 µM is -3.29%.

Take `CCCn1nnnc1CN(c1ccc(N2CCOCC2)cc1)C(C)C`: the cytotoxicity at 10 µM was determined as 6.8%.

As for `Cc1ccccc1C(NC(=O)Cn1cc(C2CC2)nn1)C1CC1` (configuration not stated), the cytotoxicity at 10 µM is -1.03%.

For `Cc1nn(C)c2nc(N(Cc3nccs3)C3CC3)sc12`, the cytotoxicity at 10 µM is -45.9%.

Consider `CCc1ccc(OCC(O)CN2CCN(S(C)(=O)=O)CC2)cc1` (configuration not stated), for which the cytotoxicity at 10 µM came to 7.07%.

With `Cc1nnc(N2CCCC2)c(C(N)=O)c1C`, the cytotoxicity at 10 µM stood at 7.19%.

Take `Fc1ccc2[nH]c(C3CCCN3Cc3c[nH]cn3)nc2c1` (configuration not stated): the cytotoxicity at 10 µM came to 0.786%.

Take `CC[C@H]1CN2CC[C@H]1C[C@@H]2CNCc1ccc(OC(F)(F)F)cc1`: the cytotoxicity at 10 µM is -0.785%.

Regarding `CS(=O)(=O)Cc1cc(Cl)c2c(c1)OCCCO2`, the cytotoxicity at 10 µM was -2.55%.

Turning to `COc1ccccc1CCN1CCCC(CN(C)Cc2cc(C)n[nH]2)C1` (configuration not stated), the cytotoxicity at 10 µM is -4.52%.

On to `Cc1cc(CCC(=O)NCc2nccn2C)ccc1Br`, for which the cytotoxicity at 10 µM is 2.95%.

With `Cc1cc(N2CC(c3n[nH]c4nccnc34)C2)ncn1`, the cytotoxicity at 10 µM was -11.2%.

For the molecule `Cc1nnc(CN(Cc2cccc3c2OCO3)CC2CCCO2)n1C` (configuration not stated), the cytotoxicity at 10 µM turned out to be 3.93%.

Regarding `CC(=O)NC1CCN(C(=O)Nc2ccc(SC(F)F)cc2)CC1`, the cytotoxicity at 10 µM was -6.91%.

For `COC(=O)CCNC(=O)c1nnn(-c2ccc(C)cc2)c1C1CC1`, the cytotoxicity at 10 µM was -0.121%.

With `CN(c1ncccc1C#N)C1CCN(Cc2ccncc2)CC1`, the cytotoxicity at 10 µM is -2.86%.

For the molecule `O=C(NCCc1coc(-c2ccc(F)cc2)n1)NCC1CCOC1` (configuration not stated), the cytotoxicity at 10 µM is -1.94%.

With `Cc1cccc(CNC(=O)CNc2cc(CO)ccc2Cl)c1`, the cytotoxicity at 10 µM was determined as 1.73%.

With `Cc1ccsc1CCNC(=O)CCC1CCCCN1C` (configuration not stated), the cytotoxicity at 10 µM is -3.13%.

On to `COCCN1CCC2(CCN(CC3CC3)CC2)C1=O`, for which the cytotoxicity at 10 µM was 7.55%.

Turning to `Cc1cnc(N)nc1NCCSCc1[nH]cnc1C`, the cytotoxicity at 10 µM was determined as 4.34%.

In the case of `Cc1ccccc1C(C)NC(=O)Cc1c(C)nc2cc(=O)[nH]n2c1C` (configuration not stated), the cytotoxicity at 10 µM was 10.8%.

Consider `CCc1nc(CN2CCCC(NCc3cnn(C(C)(C)C)c3)C2)no1` (configuration not stated), for which the cytotoxicity at 10 µM is -6.77%.

Regarding `Cc1noc(C)c1-c1n[nH]c2c1CN(S(=O)(=O)c1cccnc1)CC2`, the cytotoxicity at 10 µM was -11%.

On to `COC[C@]1(O)CCN(Cc2cnc(N(C)C)nc2)CC1(C)C`, for which the cytotoxicity at 10 µM is -5.03%.

Turning to `Cc1cc(NC(=O)CN2CCc3nn(C)c(=O)cc3C2)on1`, the cytotoxicity at 10 µM was -1.45%.

`Cc1ccc(O)c(CN2CCn3nc(C(=O)N4CCCC4)cc3C2)n1`: the cytotoxicity at 10 µM worked out at 1.5%.

On to `CN(C)CCNC(=O)c1cc(-c2cnc(N3CCOCC3)nc2)cn1C`, for which the cytotoxicity at 10 µM is -78.2%.

On to `CCn1ccnc1CN1CCCC1C(=O)Nc1nccs1` (configuration not stated), for which the cytotoxicity at 10 µM was -6.7%.

As for `COCCN(C)c1ccc(NCc2cscn2)nc1`, the cytotoxicity at 10 µM was 0.513%.

Consider `COCC(=O)N1CCc2ncc(Cn3cncn3)n2CC1`, for which the cytotoxicity at 10 µM was -81%.

In the case of `Cc1ccnn1CCN1CCCC2(CCC(=O)N(C3CCCC3)C2)C1` (configuration not stated), the cytotoxicity at 10 µM was 5.93%.

Turning to `Cc1cc(CN(C)C(=O)c2ccc(N(C)C)nc2)no1`, the cytotoxicity at 10 µM was -5.4%.

Consider `O=C(NCCc1noc(-c2ccccn2)n1)NCC1CCCC1`, for which the cytotoxicity at 10 µM worked out at 0.321%.
